From PMC9529790 (Nature chemical biology, 2022)
One block for each molecule: values may come before it.

Key:
[1] = tested on: parental and 5-FU-resistant SW480 cell lines; assay: Spheroid growth of parental and 5-FU-resistant SW480 lines; assay type: cell-based, human; conditions: spheroids
How it was run: (§1)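 SW480 cells were seeded on solidified Matrigel in RPMI-1640 spheroid medium containing 20 ng/mL EGF, 20 ng/mL FGF, heparin, N-2 supplement and penicillin/streptomycin. Seeding was 1,000 cells/well (96-well) or 5,000 cells/well (24-well). Test compound was added in medium and cultures were grown 7 days at 37 °C with 5% CO2. Spheroids were imaged by phase contrast (some stained with crystal violet), and small objects excluded before area analysis.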

[2] = biological target: T1, ALDH1B1 (Homo sapiens, UniProt P30837); assay: ALDEFLUOR assay, ALDH1B1 transiently expressed in ALDH1A3-/- A375 cells; assay type: cell-based; conditions: flow cytometry
T1 sequence (P30837 18-517): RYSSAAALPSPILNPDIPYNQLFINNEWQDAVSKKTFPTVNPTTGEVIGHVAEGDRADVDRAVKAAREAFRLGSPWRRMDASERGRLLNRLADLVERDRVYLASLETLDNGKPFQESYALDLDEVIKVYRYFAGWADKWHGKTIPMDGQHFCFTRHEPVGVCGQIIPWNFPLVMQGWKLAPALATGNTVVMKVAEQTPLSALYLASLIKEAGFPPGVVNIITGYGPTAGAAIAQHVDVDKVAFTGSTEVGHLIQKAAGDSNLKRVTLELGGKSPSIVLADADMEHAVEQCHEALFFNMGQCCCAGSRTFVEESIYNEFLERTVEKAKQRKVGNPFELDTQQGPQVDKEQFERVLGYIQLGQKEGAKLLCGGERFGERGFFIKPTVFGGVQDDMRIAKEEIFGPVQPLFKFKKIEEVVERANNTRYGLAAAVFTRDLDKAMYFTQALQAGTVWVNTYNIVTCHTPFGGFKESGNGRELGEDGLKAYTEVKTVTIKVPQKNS
How it was run: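 ALDH1A3-knockout A375 cells were grown 24 h, then transfected with empty pCMV6, pCMV6-GFP (to estimate transfection efficiency) or pCMV6-ALDH1B1. Medium was changed at 24 h and cells grown another 24 h. Trypsinized cells in ALDEFLUOR buffer were exposed to test compound for 15 min at 37 °C with 5% CO2, then to ALDEFLUOR reagent for 30 min. Live single cells (DAPI gating) were analysed by flow cytometry; read-out is % of cells outside the negative-control gate (ALDEFLUOR vs SSC-A).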

[3] = tested on: wild-type colon PDOs; assay: Patient-derived organoid viability; assay type: cell-based, human; conditions: seven days treatment; compared with tumor PDOs
How it was run: (§2)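 Organoids (wild-type colon or colorectal tumour) were dissociated with TrypLE plus 10 µM Y-27632. They were plated as 10-µL BME-2 domes at 1,000 cells/µL in WENR medium with 10 µM Y-27632 and 2.5 µM CHIR99021, and grown 3–5 days. Test compound at varying concentrations in WENR was then given for 7 days. Viability was read as resazurin metabolism with 10% Alamar Blue: 4 h for tumour PDOs, 6 h for wild-type PDOs, at 37 °C in the dark.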

[4] = tested on: ALDH1B1 variants (E124G/N457G and V173I/N457G); assay: Inhibitor resistance of ALDH1B1 mutants; assay type: biochemical, human
How it was run: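 A375 ALDH1A3-knockout cells were transfected (3:1 DNA:FuGENE HD) with wild-type or mutant pCMV6-ALDH1B1 and grown 48 h. Cells in ALDEFLUOR buffer received ALDEFLUOR reagent. Within 10 s, aliquots were moved to tubes holding DMSO, DEAB (1.5 mM stock in EtOH) or test compound (100 µM or 10 µM stocks in DMSO). Tubes were incubated 30 min at 37 °C, cells pelleted, and analysed by flow cytometry.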

[5] = tested on: colorectal tumor PDO lines; assay: Patient-derived organoid viability; assay type: cell-based, human; conditions: seven days treatment; CTO1-CTO4
How it was run: as §2

[6] = tested on: SW480 cells; assay: Thermal proteome profiling; assay type: binding, human; conditions: 2 µM, 1 hour; cutoffs ΔTm ≥ 1.5 °C and P < 0.05
[7] = tested on: E124G/N457G mutant-expressing cells; assay type: cell-based, human
How it was run: as §1

[8] = biological target: T2, endogenous ALDH1B1 in live SW480 cells (Homo sapiens, UniProt P30837); assay: Cellular thermal shift assay; assay type: binding; conditions: 10 µM, 1 hour
T2 sequence (P30837 18-517): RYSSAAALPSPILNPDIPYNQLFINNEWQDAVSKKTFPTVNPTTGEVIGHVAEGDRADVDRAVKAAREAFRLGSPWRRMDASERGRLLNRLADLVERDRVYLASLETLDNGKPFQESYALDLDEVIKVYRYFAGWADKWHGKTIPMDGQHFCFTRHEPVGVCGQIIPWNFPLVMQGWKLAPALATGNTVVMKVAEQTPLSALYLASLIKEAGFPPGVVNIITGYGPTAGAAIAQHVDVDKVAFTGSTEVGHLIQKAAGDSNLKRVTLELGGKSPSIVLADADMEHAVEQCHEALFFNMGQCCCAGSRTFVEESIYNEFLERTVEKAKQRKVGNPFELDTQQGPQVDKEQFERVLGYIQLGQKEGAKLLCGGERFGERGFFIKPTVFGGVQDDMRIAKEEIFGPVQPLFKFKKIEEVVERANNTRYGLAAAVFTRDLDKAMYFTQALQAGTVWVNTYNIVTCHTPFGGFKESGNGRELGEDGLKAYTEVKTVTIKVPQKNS
How it was run: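 SW480 cells were grown in 15-cm dishes, trypsinized at about 80% confluence, and kept live in the incubator for 1 h. Cells were then pelleted at 480 x g for 5 min, washed with PBS and resuspended in PBS with protease inhibitors. Total protein per lane was checked on stain-free gels alongside immunoblotting of ALDH1B1.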

[9] = biological target: T3, ALDH1B1 (aldehyde dehydrogenase 1B1), human recombinant, mitochondria-targeting sequence removed (human), P30837; assay: crystal structure; conditions: remark: other sources report otherwise
T3 chain: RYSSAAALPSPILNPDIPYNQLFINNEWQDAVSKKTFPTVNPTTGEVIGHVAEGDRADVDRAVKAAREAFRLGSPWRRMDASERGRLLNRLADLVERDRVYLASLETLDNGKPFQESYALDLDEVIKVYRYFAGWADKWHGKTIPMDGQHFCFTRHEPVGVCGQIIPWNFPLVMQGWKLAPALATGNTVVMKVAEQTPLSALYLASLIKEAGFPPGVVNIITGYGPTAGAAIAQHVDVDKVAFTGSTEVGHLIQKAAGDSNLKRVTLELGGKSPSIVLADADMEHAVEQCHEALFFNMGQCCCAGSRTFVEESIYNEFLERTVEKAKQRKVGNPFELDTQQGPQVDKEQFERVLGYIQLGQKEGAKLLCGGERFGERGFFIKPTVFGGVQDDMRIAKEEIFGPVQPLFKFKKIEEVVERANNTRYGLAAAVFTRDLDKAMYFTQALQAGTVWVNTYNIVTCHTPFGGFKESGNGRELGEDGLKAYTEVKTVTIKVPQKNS

Molecule: O=c1[nH]cc(F)c(=O)[nH]1 [5-FU]
loss of sensitivity of 5-FU-resistant SW480 line versus parental line [1]: approximately 20 fold

B1: ALDH1B1 (aldehyde dehydrogenase 1B1), human recombinant, mitochondria-targeting sequence removed, P30837 18-517 (enzyme)
chain: RYSSAAALPSPILNPDIPYNQLFINNEWQDAVSKKTFPTVNPTTGEVIGHVAEGDRADVDRAVKAAREAFRLGSPWRRMDASERGRLLNRLADLVERDRVYLASLETLDNGKPFQESYALDLDEVIKVYRYFAGWADKWHGKTIPMDGQHFCFTRHEPVGVCGQIIPWNFPLVMQGWKLAPALATGNTVVMKVAEQTPLSALYLASLIKEAGFPPGVVNIITGYGPTAGAAIAQHVDVDKVAFTGSTEVGHLIQKAAGDSNLKRVTLELGGKSPSIVLADADMEHAVEQCHEALFFNMGQCCCAGSRTFVEESIYNEFLERTVEKAKQRKVGNPFELDTQQGPQVDKEQFERVLGYIQLGQKEGAKLLCGGERFGERGFFIKPTVFGGVQDDMRIAKEEIFGPVQPLFKFKKIEEVVERANNTRYGLAAAVFTRDLDKAMYFTQALQAGTVWVNTYNIVTCHTPFGGFKESGNGRELGEDGLKAYTEVKTVTIKVPQKNS
stoichiometry N [9]: 4

Further lines, with some results ahead:

cellular ALDH1B1 activity (ALDEFLUOR signal) [2]: abrogated
Molecule: CCN(CC)c1ccc(C=O)cc1 [DEAB, N,N-diethylaminobenzaldehyde]

inhibitor sensitivity of ALDH1B1 variants [4]: markedly reduced inhibitor sensitivity
thermal stabilization of ALDH1B1 [8]: stabilizes endogenous ALDH1B1
Molecule: COc1cc(Cl)ccc1C1=CN(c2ccc(-c3ccccc3OC)cc2)C2=NCCCN12.O=CO [IGUANA-1]
sensitivity of wild-type colon PDOs [3]: less sensitive
growth of colorectal adenocarcinoma PDOs [5]: inhibit the growth of each line
inhibitor-dependent change in thermal stability (ΔTm), proteome-wide [6]: largest inhibitor-dependent increase in thermal stability
resistance of mutant-expressing spheroid cultures versus wild-type ALDH1B1 [7]: more resistant
